# Results reported in ChEMBL document CHEMBL1124579, “7-Heteroaryl-1,2,3,5-tetrahydroimidazo[2,1-b]quinazolin -2(1H)-one derivatives with cardiac stimulant activity” (J Med Chem, 1989).
# Assays:
# Canis familiaris [1] = experiment: Percent increase in dP/dtmax (positive inotropic activity) in anesthetized dog after administration of 50 ug/kg Intravenously; type: functional, Canis lupus familiaris
# How it was run: (§1)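 Anesthetized dog with a catheter-tip transducer passed into the left ventricle via the carotid artery. LV pressure is differentiated to give dP/dtmax, the contractility index. There is 0.75 h equilibration after surgery. The compound is given iv in 0.9% saline (4 mL), 0.5 h after the standard agent (50 μg/kg). The cycle is repeated once control levels return, at least 0.5 h apart. The result is the % increase in dP/dtmax.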
# Canis familiaris [2] = experiment: Relative inotropic response (50 umg/kg Intravenously) to that of 4-[4-[2-(1,1-dioxo-2-isothiazolidinyl)ethyl]-1-piperidinyl]-6,7-dimethoxyquinazoline […], in dog; type: functional, Canis lupus familiaris
# How it was run: (§2)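 Anesthetized dog with a left-ventricular catheter introduced via the carotid artery; dP/dtmax is derived from LV pressure. The standard quinazoline (50 μg/kg iv) is given first, then the test compound iv in saline 0.5 h later, in the same dog. Relative potency = (% increase in dP/dtmax to drug ÷ % increase to standard) × (dose standard ÷ dose drug).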
# Canis familiaris [3] = experiment: Percent increase in dP/dtmax (positive inotropic activity) in anesthetized dog after administration of 250 ug/kg Intravenously; type: functional, Canis lupus familiaris; how it was run: as §1
# Canis familiaris [4] = experiment: Cardiac contractility (decrease in the QA interval) in conscious dog 1 hour after oral administration (dose 1 mg/kg); type: functional, Canis lupus familiaris
# How it was run: (§3)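 Conscious dogs; the test substance is given by gavage as a solution. The QA interval is the time from the ECG R wave to the upstroke of the arterial pressure pulse, measured by computer. It is recorded every 0.16 h from 0.5 h before dosing to 4 h after. Each point is the mean of six consecutive sets, each averaged over 8 s. The result is the change from the mean predose value.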
# Canis familiaris [5] = experiment: Cardiac contractility (decrease in the QA interval) in conscious dog, 3 hours after oral administration (dose 1 mg/kg); type: functional, Canis lupus familiaris; how it was run: as §3
# Canis familiaris [6] = experiment: Percent increase in dP/dtmax (positive inotropic activity) in anesthetized dog after administration of 10 micro mg/kg Intravenously; type: functional, Canis lupus familiaris; how it was run: as §1
# Canis familiaris [7] = experiment: Relative inotropic response (10 ug/kg Intravenously) to that of 4-[4-[2-(1,1-dioxo-2-isothiazolidinyl)ethyl]-1-piperidinyl]-6,7-dimethoxyquinazoline (5- ug/kg), in dog; type: functional, Canis lupus familiaris; how it was run: as §2
# Canis familiaris [8] = experiment: Relative inotropic response (50 micro mg/kg Intravenously) to that of 4-[4-[2-(1,1-dioxo-2-isothiazolidinyl)ethyl]-1-piperidinyl]-6,7-dimethoxyquinazoline (5- ug/kg), in dog; type: functional, Canis lupus familiaris; how it was run: as §2
# Canis familiaris [9] = experiment: Relative inotropic response (20 micro mg/kg Intravenously) to that of 4-[4-[2-(1,1-dioxo-2-isothiazolidinyl)ethyl]-1-piperidinyl]-6,7-dimethoxyquinazoline (5- ug/kg), in dog; type: functional, Canis lupus familiaris; how it was run: as §2
# Canis familiaris [10] = experiment: Percent increase in dP/dtmax (positive inotropic activity) in anesthetized dog after administration of 20 ug/kg Intravenously; type: functional, Canis lupus familiaris; how it was run: as §1
# Canis familiaris [11] = experiment: Cardiac contractility (decrease in the QA interval) in conscious dog, 3 hours after oral administration (dose 0.125 mg/kg); type: functional, Canis lupus familiaris; how it was run: as §3
# Canis familiaris [12] = experiment: Cardiac contractility (decrease in the QA interval) in conscious dog 1 hour after oral administration (dose 0.125 mg/kg); type: functional, Canis lupus familiaris; how it was run: as §3
# Canis familiaris [13] = experiment: Relative inotropic response (50 ug/kg Intravenously) to that of 4-[4-[2-(1,1-dioxo-2-isothiazolidinyl)ethyl]-1-piperidinyl]-6,7-dimethoxyquinazoline […], in dog; type: functional, Canis lupus familiaris; how it was run: as §2
# Canis familiaris [14] = experiment: Cardiac contractility (decrease in the QA interval) in conscious dog 1 hour after oral administration (dose 0.1 mg/kg); type: functional, Canis lupus familiaris; how it was run: as §3
# Canis familiaris [15] = experiment: Percent increase in dP/dtmax of positive inotropic activity in conscious dog after administration of 25 ug/kg orally
# Canis familiaris [16] = experiment: Percent increase in dP/dtmax of positive inotropic activity in conscious dog after administration of 100 ug/kg orally
# Canis familiaris [17] = experiment: Relative inotropic response (2 ug/kg Intravenously) to that of 4-[4-[2-(1,1-dioxo-2-isothiazolidinyl)ethyl]-1-piperidinyl]-6,7-dimethoxyquinazoline (5- ug/kg), in dog; type: functional, Canis lupus familiaris; how it was run: as §2
# Canis familiaris [18] = experiment: Cardiac contractility (decrease in the QA interval) in conscious dog, 3 hours after oral administration (dose 0.1 mg/kg); type: functional, Canis lupus familiaris; how it was run: as §3
# Canis familiaris [19] = experiment: Percent increase in dP/dtmax (positive inotropic activity) in anesthetized dog after administration of 2 micro mg/kg Intravenously; type: functional, Canis lupus familiaris; how it was run: as §1
# Canis familiaris [20] = experiment: Relative inotropic response (250 ug/kg Intravenously) to that of 4-[4-[2-(1,1-dioxo-2-isothiazolidinyl)ethyl]-1-piperidinyl]-6,7-dimethoxyquinazoline (5- ug/kg), in dog; type: functional, Canis lupus familiaris; how it was run: as §2
# [21] = Dissociation constant was determined; type: physicochemical
# Canis familiaris [22] = experiment: Cardiac contractility (decrease in the QA interval) in conscious dog, 3 hours after oral administration (dose 0.25 mg/kg); type: functional, Canis lupus familiaris; how it was run: as §3
# Canis familiaris [23] = experiment: Cardiac contractility (decrease in the QA interval) in conscious dog 1 hour after oral administration (dose 0.25 mg/kg); type: functional, Canis lupus familiaris; how it was run: as §3
# Canis familiaris [24] = experiment: Relative inotropic response (25 ug/kg Intravenously) to that of 4-[4-[2-(1,1-dioxo-2-isothiazolidinyl)ethyl]-1-piperidinyl]-6,7-dimethoxyquinazoline ([…]), in dog; type: functional, Canis lupus familiaris; how it was run: as §2
# Canis familiaris [25] = experiment: Percent increase in dP/dtmax (positive inotropic activity) in anesthetized dog after administration of 25 ug/kg Intravenously; type: functional, Canis lupus familiaris; how it was run: as §1
smiles,measurement,setting,value
CC1CC(O)=NN=C1c1ccc(-n2ccnc2)cc1.Cl (configuration not stated),Increase in dP/dtmax,Canis familiaris [1],100%
same,Relative potency,Canis familiaris [2],1.6
Cc1cn(-c2cc(C)c3c(c2)CN2C(=N3)NC(=O)C2(C)C)c(C)n1,Increase in dP/dtmax,Canis familiaris [3],20%
Cc1cn(-c2cc(C)c3c(c2)CN2C(=N3)NC(=O)C2C)c(C)n1 (configuration not stated),Decrease in the QA interval,Canis familiaris [4],9 ms
same,Decrease in the QA interval,Canis familiaris [5],15 ms
same,Increase in dP/dtmax,Canis familiaris [6],12%
same,Relative inotropic potency,Canis familiaris [7],0.9
O=C1CN2Cc3cc(-n4cncn4)ccc3N=C2N1,Increase in dP/dtmax,Canis familiaris [1],63%
same,Relative inotropic potency,Canis familiaris [8],1.7
Cc1cn(-c2ccc3c(c2)CN2CC(=O)NC2=N3)c(C)n1,Decrease in the QA interval,Canis familiaris [4],6 ms
same,Decrease in the QA interval,Canis familiaris [5],10 ms
same,Relative inotropic potency,Canis familiaris [9],1.9
same,Increase in dP/dtmax,Canis familiaris [10],30%
Cc1cc(-n2cncn2)cc2c1NC1=NC(=O)CN1C2,Decrease in the QA interval,Canis familiaris [11],12 ms
same,Increase in dP/dtmax,Canis familiaris [1],76%
same,Relative inotropic potency,Canis familiaris [8],3.2
same,Decrease in the QA interval,Canis familiaris [12],8 ms
Cc1ccc(-c2ccc3c(c2)C(C)N2CC(=O)N=C2N3)c(C)n1 (configuration not stated),Decrease in the QA interval,Canis familiaris [11],9 ms
same,Increase in dP/dtmax,Canis familiaris [1],50%
same,Relative inotropic potency,Canis familiaris [8],1.6
same,Decrease in the QA interval,Canis familiaris [12],13 ms
Cc1ccc(-c2ccc3c(c2)CN2CC(=O)NC2=N3)c(C)n1,Decrease in the QA interval,Canis familiaris [4],14 ms
same,Decrease in the QA interval,Canis familiaris [5],15 ms
same,Relative potency,Canis familiaris [13],1.3
same,Increase in dP/dtmax,Canis familiaris [1],29%
Cc1cc(-n2cnnc2)cc2c1NC1=NC(=O)CN1C2,Relative potency,Canis familiaris [13],0.5
same,Increase in dP/dtmax,Canis familiaris [1],24%
Cc1ccc(-c2cc(C)c3c(c2)CN2CC(=O)NC2=N3)c(C)n1,Decrease in the QA interval,Canis familiaris [11],15 ms
same,Increase in dP/dtmax,Canis familiaris [6],30%
same,Relative inotropic potency,Canis familiaris [7],2.7
same,Decrease in the QA interval,Canis familiaris [12],15 ms
Cc1cn(-c2cc(C)c3c(c2)CN2CC(=O)NC2=N3)c(C)n1,Decrease in the QA interval,Canis familiaris [14],5 ms
same,Increase in dP/dtmax,Canis familiaris [15],20%
same,Increase in dP/dtmax,Canis familiaris [16],50%
same,Relative inotropic potency,Canis familiaris [17],7.8
same,Decrease in the QA interval,Canis familiaris [18],15 ms
same,Increase in dP/dtmax,Canis familiaris [19],23%
O=C1CN2Cc3ccccc3N=C2N1,Increase in dP/dtmax,Canis familiaris [3],24%
same,Relative inotropic potency,Canis familiaris [20],0.1
same,pKa,[21],10.9
Cc1[nH]c(=O)c(C#N)cc1-c1ccncc1 [MILRINONE],Decrease in the QA interval,Canis familiaris [22],7 ms
same,Decrease in the QA interval,Canis familiaris [23],13 ms
same,Relative potency,Canis familiaris [24],1.6
same,Increase in dP/dtmax,Canis familiaris [25],46%
Cc1cn(-c2cc(C)c3[nH]c(=O)ccc3c2)c(C)n1 [NANTERINONE],pKa,[21],11.2
C[C@@H]1C(=O)NC2=Nc3cccc(Cl)c3CN21 [QUAZINONE],Increase in dP/dtmax,Canis familiaris [3],66%
same,Relative inotropic potency,Canis familiaris [20],0.3
